Among the data in ChEMBL document CHEMBL2401625, “Synthesis and evaluation of pharmacological properties of some new xanthone derivatives with piperazine moiety” (Bioorg Med Chem Lett, 2013) are Activity, Ki and inhibition values, retold here.

The test system of series [1] is Mus musculus. As to the kind of experiment: Neurotoxicity in CF1 mouse assessed as minimal motor impairment at 300 mg/kg, ip after 0.5 hrs by rotorod test. It counts as toxicity, organism-based. The arrangement: dose 300 mg/kg, route intraperitoneal. As to conditions: in vivo. The gist of the method:
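Rotarod neurotoxicity screen in mice dosed i.p. at 30, 100 or 300 mg/kg, read 0.5 or 4 h after dosing. The animal must stay on a rod rotating at 6 rpm without falling, measured 3 times within 1 min. A fall counts as minimal motor impairment. Result is recorded as impaired animals over animals used.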
For orientation: In the rotarod test animals must keep their balance on a rotating rod.

The target of series [2] is 5-hydroxytryptamine receptor 6 (Homo sapiens, UniProt P50406). As to the kind of experiment: Displacement of [3H]LSD from human 5HT6 receptor expressed in HEK293 cells after 1 hr. In kind it is cell-based. (In general: Displacement assays read how much labelled ligand stays bound in the presence of the test substance.)
5-hydroxytryptamine receptor 6, sequence (P50406 whole entry): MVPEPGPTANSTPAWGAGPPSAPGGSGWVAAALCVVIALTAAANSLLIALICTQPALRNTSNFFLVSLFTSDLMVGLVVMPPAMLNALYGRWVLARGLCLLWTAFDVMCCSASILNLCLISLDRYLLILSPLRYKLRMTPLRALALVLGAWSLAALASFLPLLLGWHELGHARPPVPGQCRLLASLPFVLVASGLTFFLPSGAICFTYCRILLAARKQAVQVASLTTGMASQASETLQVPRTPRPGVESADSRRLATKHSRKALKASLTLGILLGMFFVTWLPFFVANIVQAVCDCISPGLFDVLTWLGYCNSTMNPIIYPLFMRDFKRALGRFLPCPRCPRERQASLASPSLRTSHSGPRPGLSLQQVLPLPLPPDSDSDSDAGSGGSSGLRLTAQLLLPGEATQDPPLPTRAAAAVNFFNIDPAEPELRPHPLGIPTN
In series [3] the test system is Mus musculus. As to the kind of experiment: Anticonvulsant activity in CF1 mouse assessed as protection against subcutaneous metrazole-induced seizures at 100 mg/kg, ip after 0.5 hrs. In kind it is functional, organism-based. Further details: dose 100 mg/kg. The gist of the method:
(§1)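 Mice given compound i.p. at 30, 100 or 300 mg/kg and tested 0.5 or 4 h after dosing. Seizures were induced by maximal electroshock (MES) or subcutaneous metrazole (ScMet). Prevention of seizures counts as protection. Result is recorded as number of animals protected over number tested.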

Series [4] has as its system Rattus norvegicus. As to the kind of experiment: Neurotoxicity in Sprague-Dawley rat assessed as minimal motor impairment at 30 mg/kg, po after 4 hrs by rotorod test. The following applies: in vivo.
Series [5] concerns Rattus norvegicus. As to the kind of experiment: Neurotoxicity in Sprague-Dawley rat assessed as minimal motor impairment at 30 mg/kg, po after 1 hr by rotorod test. The following applies: in vivo.
Series [6] deals with Mus musculus. As to the kind of experiment: Anticonvulsant activity in CF1 mouse assessed as protection against maximal electroshock-induced seizures at 100 mg/kg, ip after 4 hrs. The arrangement: dose 100 mg/kg. It counts as functional, organism-based. The gist of the method:
as §1
For orientation: The maximal electroshock test induces tonic seizures with an electrical stimulus.

In series [7] the test system is Rattus norvegicus. As to the kind of experiment: Anticonvulsant activity in Sprague-Dawley rat assessed as protection against maximal electroshock-induced seizures at 30 mg/kg, po after 0.25 hrs. It counts as functional, organism-based. The arrangement: dose 30 mg/kg. The gist of the method:
(§2)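 Rats dosed orally at 30 mg/kg and tested in MES at several time points after dosing. Protection means seizures were prevented. Result is recorded as number of animals protected over number tested.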

Series [8] deals with Mus musculus. As to the kind of experiment: Anticonvulsant activity in CF1 mouse assessed as protection against subcutaneous metrazole-induced seizures at 30 mg/kg, ip after 0.5 hrs. In kind it is functional, organism-based. Further details: dose 30 mg/kg. In a few lines: as §1
Series [9] has as its system Mus musculus. As to the kind of experiment: Anticonvulsant activity in CF1 mouse assessed as protection against maximal electroshock-induced seizures at 30 mg/kg, ip after 0.5 hrs. In kind it is functional, organism-based. Further details: dose 30 mg/kg. The gist of the method:
as §1

For series [10], the system named is Rattus norvegicus. As to the kind of experiment: Neurotoxicity in Sprague-Dawley rat assessed as minimal motor impairment at 30 mg/kg, po after 0.5 hrs by rotorod test. The following applies: in vivo.
In series [11] the target is 5-hydroxytryptamine receptor 7 (Homo sapiens, UniProt P34969). As to the kind of experiment: Displacement of [3H]5-CT from human 5HT7b receptor expressed in HEK293 cells after 1 hr. It counts as cell-based.
5-hydroxytryptamine receptor 7, sequence (P34969 whole entry): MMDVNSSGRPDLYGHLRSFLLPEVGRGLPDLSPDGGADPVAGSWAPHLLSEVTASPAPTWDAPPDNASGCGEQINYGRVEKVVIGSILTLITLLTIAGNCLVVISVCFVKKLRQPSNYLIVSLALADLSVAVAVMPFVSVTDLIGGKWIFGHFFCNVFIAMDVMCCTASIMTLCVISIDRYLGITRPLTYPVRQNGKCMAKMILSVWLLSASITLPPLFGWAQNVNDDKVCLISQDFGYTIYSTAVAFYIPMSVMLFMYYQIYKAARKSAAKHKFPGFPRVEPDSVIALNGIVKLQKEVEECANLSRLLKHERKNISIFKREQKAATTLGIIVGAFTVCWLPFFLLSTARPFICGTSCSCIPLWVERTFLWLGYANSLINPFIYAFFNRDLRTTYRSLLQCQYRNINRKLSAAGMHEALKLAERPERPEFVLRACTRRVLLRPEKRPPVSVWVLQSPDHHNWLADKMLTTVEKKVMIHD
The species entered for series [12] is Rattus norvegicus. As to the kind of experiment: Displacement of [3H]CGP-12177 from beta1-adrenergic receptor in rat cerebral cortex at 50 uM after 60 mins by scintillation counting. In kind it is tissue-based.
Series [13] relates to Mus musculus. As to the kind of experiment: Anticonvulsant activity in CF1 mouse assessed as protection against maximal electroshock-induced seizures at 100 mg/kg, ip after 0.5 hrs. In kind it is functional, organism-based. The arrangement: dose 100 mg/kg. The gist of the method: as §1
Series [14] relates to Rattus norvegicus. As to the kind of experiment: Anticonvulsant activity in Sprague-Dawley rat assessed as protection against maximal electroshock-induced seizures at 30 mg/kg, po after 2 hrs. In kind it is functional, organism-based. Further details: dose 30 mg/kg. In a few lines: as §2
The target in series [15] is T1, Adrenergic receptor alpha-1 (Rattus norvegicus, UniProt P15823+P23944+P43140).
T1 sequence (P15823 whole entry): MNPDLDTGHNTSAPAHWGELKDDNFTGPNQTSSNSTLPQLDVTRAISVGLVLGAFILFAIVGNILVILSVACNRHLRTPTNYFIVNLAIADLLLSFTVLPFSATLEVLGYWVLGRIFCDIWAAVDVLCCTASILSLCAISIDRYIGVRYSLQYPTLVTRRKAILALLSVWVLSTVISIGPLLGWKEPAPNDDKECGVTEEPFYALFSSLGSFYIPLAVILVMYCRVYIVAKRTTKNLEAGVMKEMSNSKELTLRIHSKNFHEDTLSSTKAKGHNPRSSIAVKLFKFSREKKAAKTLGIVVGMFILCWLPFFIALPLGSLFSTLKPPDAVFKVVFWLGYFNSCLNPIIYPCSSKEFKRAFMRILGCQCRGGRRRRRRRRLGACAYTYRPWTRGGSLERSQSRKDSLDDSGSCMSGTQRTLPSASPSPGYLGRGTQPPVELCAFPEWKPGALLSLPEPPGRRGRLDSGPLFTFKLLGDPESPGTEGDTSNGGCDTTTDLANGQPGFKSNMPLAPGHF
T1 sequence (P23944 whole entry): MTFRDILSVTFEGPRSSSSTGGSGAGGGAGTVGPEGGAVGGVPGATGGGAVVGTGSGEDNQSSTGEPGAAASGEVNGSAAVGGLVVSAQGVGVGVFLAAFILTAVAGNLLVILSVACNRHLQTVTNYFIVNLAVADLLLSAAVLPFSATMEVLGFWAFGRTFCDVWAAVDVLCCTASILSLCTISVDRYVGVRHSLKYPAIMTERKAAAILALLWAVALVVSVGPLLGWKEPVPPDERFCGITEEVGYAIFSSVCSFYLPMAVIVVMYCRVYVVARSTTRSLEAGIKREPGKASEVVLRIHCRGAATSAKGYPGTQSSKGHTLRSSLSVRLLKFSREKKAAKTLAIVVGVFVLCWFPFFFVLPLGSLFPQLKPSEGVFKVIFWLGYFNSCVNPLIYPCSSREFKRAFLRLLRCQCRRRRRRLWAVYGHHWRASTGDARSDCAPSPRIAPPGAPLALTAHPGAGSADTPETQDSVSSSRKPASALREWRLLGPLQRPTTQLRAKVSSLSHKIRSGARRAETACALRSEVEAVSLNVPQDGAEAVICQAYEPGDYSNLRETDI
T1 sequence (P43140 whole entry): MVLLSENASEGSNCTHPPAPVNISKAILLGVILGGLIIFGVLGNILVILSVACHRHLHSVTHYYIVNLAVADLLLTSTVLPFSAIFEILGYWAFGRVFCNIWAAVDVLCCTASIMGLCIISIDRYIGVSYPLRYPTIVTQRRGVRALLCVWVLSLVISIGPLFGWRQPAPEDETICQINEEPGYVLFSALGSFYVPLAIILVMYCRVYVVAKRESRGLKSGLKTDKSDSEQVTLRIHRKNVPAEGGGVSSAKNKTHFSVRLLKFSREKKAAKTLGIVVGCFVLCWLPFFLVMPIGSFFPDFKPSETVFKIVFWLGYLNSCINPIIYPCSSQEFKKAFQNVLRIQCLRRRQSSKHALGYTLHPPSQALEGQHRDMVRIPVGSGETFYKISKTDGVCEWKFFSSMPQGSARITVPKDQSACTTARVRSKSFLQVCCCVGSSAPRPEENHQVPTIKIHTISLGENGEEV
As to the kind of experiment: Displacement of [3H]prazosin from alpha1-adrenergic receptor in rat cerebral cortex after 30 mins by scintillation counting. It counts as tissue-based. In a few lines:
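Radioligand binding on rat brain tissue membranes, run in 96-well format. [3H]prazosin was used for α1 (n = 2) and [3H]CGP-12177 for β1 (n = 2). Ki was calculated by the Cheng–Prusoff equation.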

Series [16] relates to Mus musculus. As to the kind of experiment: Anticonvulsant activity in CF1 mouse assessed as protection against maximal electroshock-induced seizures at 30 mg/kg, ip after 4 hrs. In kind it is functional, organism-based. The arrangement: dose 30 mg/kg. The gist of the method:
as §1

Activity calls are given as the source filed them. The calls are words filed in the database; no cut-off is given here.

In the case of `Cl.Cl.Cl.O=c1c2ccc(Cl)cc2oc2c(CN3CCN(CCO)CC3)cccc12`, the Activity entry in the series with Mus musculus [1] is reported as “Toxic”; with Rattus norvegicus [4], “Non-toxic”; with Rattus norvegicus [5] it was “Non-toxic”; in the series on Rattus norvegicus [10], “Non-toxic”. The Ki in series [2] stood at 14.4 µM; in series [11], 17.4 µM; in series [15], 3.93 µM. For the same compound, the outcome in the series on Mus musculus [3], with Mus musculus [6], with Rattus norvegicus [7], with Mus musculus [8], with Mus musculus [9] and in the series with Rattus norvegicus [14] was inactive. Further, the result in the series on Mus musculus [16] was inactive. In addition, the inhibition result in the series filed under Rattus norvegicus [12] was “inactive”. Besides, in the series with Mus musculus [13], the result was Active.

Usually Ki stands for the equilibrium dissociation constant of an inhibitor or competing ligand from its target. Higher therefore signals a looser hold on the target.
